Compound activity from PubChem BioAssay.
Only some compounds are listed: those with a hit (about 1.2% of all), similar ones and a draw of the others.
Diaph inh CS: diaphorase inhibitors and chemical oxidizers, primary screen, counter-screen for diaphorase-coupled primary assays, biochemical, uHTS, resorufin fluorescence | diaphorase resazurin-to-resorufin fluorescence, NADH, 16 min; bacterial (C. kluyveri) enzyme, not human | inhibition, % at 20 µM | 190,000 tested, 0.69% active;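 active means primary screen inhibition at 20 µM above a set limit, cut at about 50% in these data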;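 further: plate controls were DMSO with full reaction for no effect and wells lacking NADH for full effect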
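Test system: Clostridium kluyveri diaphorase enzyme / Quantity: diaphorase at 0.14 U/mL in enzyme working solution / Incubation: 16-min room-temperature incubation before reading / Benchmarks: NADH-free wells as positive control, DMSO-only neutral wells / Signal: resorufin fluorescence 544/590 nm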
PfG6PD inh: PfG6PD enzyme inhibitors, primary screen, biochemical, fluorescence intensity, uHTS; PfGluPho enzyme, NADPH resazurin-diaphorase fluorescence; 350,000 tested, 0.78% active; inhibition, % at 20 µM;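 active means inhibition reaching at least a set limit at 20 µM in the primary screen, cut at about 59% in these data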;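 further: 0% = DMSO wells with substrate and 100% = DMSO wells lacking glucose-6-phosphate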
HKDC1 inh: HKDC1 hexokinase inhibitors, primary screen, biochemical, fluorescence, uHTS | recombinant HKDC1, G6PDH/diaphorase resazurin coupled fluorescence | inhibition, % at 20 µM | 340,000 tested, 0.16% active;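 active means inhibition above about 35% when tested at 20 µM, limit read from the data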;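 further: plate controls were DMSO wells with enzyme for no effect and DMSO wells lacking enzyme for full effect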
Target sequence (Q2TB90 whole entry, looked up): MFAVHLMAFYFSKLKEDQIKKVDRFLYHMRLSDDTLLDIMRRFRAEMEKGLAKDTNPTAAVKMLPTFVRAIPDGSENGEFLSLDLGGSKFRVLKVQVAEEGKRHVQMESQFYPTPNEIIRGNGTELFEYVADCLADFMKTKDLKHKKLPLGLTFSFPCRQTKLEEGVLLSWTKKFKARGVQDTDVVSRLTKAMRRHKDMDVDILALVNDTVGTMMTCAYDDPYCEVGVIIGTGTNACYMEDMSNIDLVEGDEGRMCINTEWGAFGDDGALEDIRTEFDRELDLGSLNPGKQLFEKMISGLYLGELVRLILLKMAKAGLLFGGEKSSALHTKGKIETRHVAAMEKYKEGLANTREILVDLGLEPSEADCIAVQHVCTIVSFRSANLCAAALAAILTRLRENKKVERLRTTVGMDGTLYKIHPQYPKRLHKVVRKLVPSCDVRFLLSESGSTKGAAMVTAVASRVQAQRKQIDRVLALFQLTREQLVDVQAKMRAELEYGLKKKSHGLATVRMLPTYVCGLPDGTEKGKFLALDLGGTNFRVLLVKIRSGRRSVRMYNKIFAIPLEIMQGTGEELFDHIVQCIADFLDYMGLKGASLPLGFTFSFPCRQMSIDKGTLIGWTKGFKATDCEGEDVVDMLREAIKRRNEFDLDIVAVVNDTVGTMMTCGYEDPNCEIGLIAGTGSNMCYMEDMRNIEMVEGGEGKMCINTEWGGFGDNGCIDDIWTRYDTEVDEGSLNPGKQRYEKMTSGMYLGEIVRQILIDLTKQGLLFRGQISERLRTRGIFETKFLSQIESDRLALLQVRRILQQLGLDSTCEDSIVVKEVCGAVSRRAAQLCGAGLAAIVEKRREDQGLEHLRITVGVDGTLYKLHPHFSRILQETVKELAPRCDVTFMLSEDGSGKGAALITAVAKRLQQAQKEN
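Assay system: recombinant HKDC1 hexokinase; detection: coupled resazurin fluorescence, excitation 525 nm, emission 613 nm; benchmarks: DMSO-plus-enzyme-mix negative control, buffer-substituted positive control; compound dosing: single 20 µM dose; schedule: 90 min at room temperature in dark; also added: glucose plus 1 mM ATP as hexokinase substrates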
G6PDH counter: L. mesenteroides G6PDH inhibitors, counter-screen for G6PDH-coupled screening assays, biochemical, Leuconostoc mesenteroides enzyme | Purified L. mesenteroides G6PDH, diaphorase/resazurin coupled fluorescence, 45 min | inhibition, % at 5 µM | glucose-6-phosphate dehydrogenase [Leuconostoc mesenteroides] | 200,000 tested, 0.12% active; in the data active means inhibition above about 50%
PfGluPho conf: PfG6PD inhibitors, hit retest, confirmation, biochemical, fluorescence intensity, single concentration. shares compounds with PfG6PD inh. recombinant PfGluPho, NADPH-diaphorase-resazurin fluorescence. inhibition, % at 20 µM. 2,400 tested, 34% active;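 active means inhibition of at least 50% at 20 µM in any single replicate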;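 further: 0% = DMSO with substrate and 100% = DMSO lacking glucose-6-phosphate substrate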
Diaph ctr 10uM: diaphorase inhibitors and chemical oxidizers, confirmation, counter-screen for P. falciparum G6PD inhibitor project, biochemical, fluorescence intensity, 10 µM NADPH. shares compounds with PfG6PD inh. inhibition, % at 20 µM. AID 504862, 2011. diaphorase-coupled resazurin reduction, NADPH 10 uM. 820 tested, 39% active;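 active means average inhibition reaching 50% or more with the compound at 20 µM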;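 further: resorufin red fluorescence formed as diaphorase reduces resazurin using NADPH; 0% = DMSO with enzyme and 100% = DMSO without enzyme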
Diaphorase 30uM: diaphorase inhibitors and chemical oxidizers, confirmation, counter-screen for P. falciparum G6PD inhibitor project, biochemical, fluorescence intensity, 30 µM NADPH. shares compounds with PfG6PD inh. Diaphorase/resazurin coupled assay, resorufin fluorescence. inhibition, % at 20 µM. 820 tested, 29% active. AID 504863, 2011;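 active means inhibition averaging 50% or more, tested at 20 µM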;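 further: 0% = DMSO with enzyme and 100% = DMSO wells lacking diaphorase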
Starred values were filed as active, the others as inactive; · = not tested or not shown.

SMILES	Diaph inh CS	PfG6PD inh	HKDC1 inh	G6PDH counter	PfGluPho conf	others
O=C1CC(=O)N(Cc2ccco2)C(=O)N1	4	4	12	1	·
COc1ccc2c(c1)CC/C(=C\Nc1ccc3c(c1)OCO3)C2=O	82*	73*	20	59*	57*	Diaph ctr 10uM=3;Diaphorase 30uM=10
O=C(NCc1nnnn1-c1ccc(F)c(F)c1)c1cc2ccccc2o1	·	7	-4	·	·
O=c1cc(-c2ccccc2)oc2cc(O)c(O)c(O)c12	·	102*	9	·	95*	Diaph ctr 10uM=94*;Diaphorase 30uM=81*
O=C(Oc1cccc2cccnc12)c1ccco1	23	-3	0	41	·
CC1CC1C(=O)N1CCN(S(=O)(=O)c2cc(C(F)(F)F)cc(C(F)(F)F)c2)CC1 (centres undefined)	·	8	0	·	·
COc1cc(CNn2c(C)n[nH]c2=S)cc(Cl)c1OCC(=O)NC(C)(C)C	·	42	-2	·	·
S=c1[nH]nc(-c2ccco2)n1/N=C/C(Cl)=C/c1ccccc1	·	18	11	·	·
COc1ccc2ccc(OCC(=O)NCC3CCCO3)cc2c1 (centres undefined)	·	-5	-4	·	·
Cc1c(O)c2ccccc2n(-c2ccccc2)c1=O	·	11	4	·	·
Clc1cccc(-c2nn3c(Cn4cnc5ccccc54)nnc3s2)c1	3	62*	4	-30	25
N#C/C(C(=O)Nc1ccc(Cl)cc1)=C(/S)Nc1ccccc1	·	95*	10	·	83*	Diaph ctr 10uM=-18;Diaphorase 30uM=-3
O=C1NC(C(=O)O)=CC(c2ccc([N+](=O)[O-])cc2)N1 (centres undefined)	·	65*	-10	·	18
CCc1nc(N2CCC3(CC2)OCCO3)c2nnn(Cc3ccccc3)c2n1	11	7	2	5	·
O=C(CN1CCN(c2ccc(O)cc2)CC1)NCC(=O)Nc1ccc(F)c(F)c1F	·	67*	3	·	33
CCn1c(=O)n(CC)c2cc(S(=O)(=O)N3CCc4ccccc43)ccc21	23	78*	-10	-9	44
C[C@@H]1CN([C@H](C)CO)C(=O)CCCn2nncc2CO[C@@H]1CN(C)C(=O)Nc1ccnc(N2CCOCC2)c1	·	15	·	·	·
C[C@H](NC(=O)c1ncn(Cc2ccccc2)c1C(=O)N[C@@H](C)c1ccccc1)c1ccccc1	·	23	0	·	·
CN(C(=O)c1cc2n(n1)C(C(F)(F)F)CC(c1ccco1)N2)c1ccccc1 (centres undefined)	7	94*	-6	5	66*	Diaph ctr 10uM=80*;Diaphorase 30uM=53*
C[C@@H]1CCCCO[C@@H](CN(C)Cc2ccc(Cl)c(Cl)c2)[C@@H](C)CN([C@H](C)CO)C(=O)c2cc(NC(=O)CCC(F)(F)F)ccc2O1	·	22	·	·	·
Cc1ccc(C2(c3ccc(C)cc3)CC2C(=O)Nc2ccc([N+](=O)[O-])cc2O)cc1 (centres undefined)	19	93*	-2	5	19
CC(CC(=O)Nc1ccc(Cl)c(S(=O)(=O)N2CCOCC2)c1)c1ccccc1 (centres undefined)	·	-4	1	·	·
O=C(NNC(=O)c1cccnc1Cl)c1ccc(F)cc1	·	-12	1	·	·
Cc1cc(Nc2ccccc2)nc(NCc2ccccc2)n1	-10	26	-2	1	·
Cc1noc(C(=O)Nc2sc3c(c2C#N)CCC3)c1Cl	24	83*	-1	7	52*	Diaph ctr 10uM=22;Diaphorase 30uM=15
SMILES	Diaph inh CS	PfG6PD inh	HKDC1 inh	G6PDH counter	PfGluPho conf	others
O=S(=O)(Nc1ccccc1N1CCCCC1)c1ccc(Cl)s1	18	86*	2	6	22
CCOC(=O)c1sc(N)c(C(=O)Nc2ccccc2)c1C	19	64*	-10	8	15
O=C(Nc1nnc(S(=O)(=O)N2CCOCC2)s1)c1ccc(F)cc1	·	86*	-5	·	56*	Diaph ctr 10uM=30;Diaphorase 30uM=45
CCc1ccccc1NC(=O)COc1ccc(N2CC(C(N)=O)CC2=O)cc1 (centres undefined)	·	7	4	·	·
C#CCOCCOCCOCCNc1nc(N2CCN(C(=O)[C@H](CCCCN)n3cc(CC(C)O)nn3)CC2)nc(N2CCN(C(=O)[C@H](Cc3ccc(O)cc3)n3cc(CCO)nn3)CC2)n1 (some centres undefined)	·	-5	-1	·	·
COc1ccc(C(=O)c2c(C(F)(F)F)oc3c2C(=O)c2ccccc2C3=O)cc1	7	76*	17	54*	35*	Diaph ctr 10uM=28;Diaphorase 30uM=32
COCCCN1CC(=O)N2C(c3cccc(OC)c3OC)c3[nH]c4ccccc4c3C[C@H]2C1=O (some centres undefined)	·	-7	-2	·	·
Cc1ccc(/C=N/n2c(-c3ccccc3)n[nH]c2=S)cc1	·	17	-3	·	·
CCCCOc1cc(NCc2ccccc2)c2ncn(C(C)C)c2c1	·	73*	18	·	31
O=C1Nc2ccccc2C12Nc1ccccc1-c1nc3ccccc3n12 (centres undefined)	39	29	3	0	·
Cc1cc2nc(/C(C#N)=C\c3ccc(-c4ccccc4C(=O)O)o3)[nH]c2cc1C	·	60*	12	·	46
O=C(NCC1CC1)[C@]1(C(F)(F)F)C[C@H](CCC2CCCCC2)CCCO1	·	10	-1	·	·
O=C(O)c1cccc(NC(=S)N/N=C/c2ccccn2)c1	13	68*	-33	3	44
Cn1nc([N+](=O)[O-])c2c(-c3nc4ccccc4s3)c(N)n(C3CCCCC3)c2c1=O	2	77*	11	5	-3
Cc1ccc(C)c(S(=O)(=O)N2CCN(CC(=O)NC(C)c3ccccc3)CC2)c1 (centres undefined)	·	-3	0	·	·
CC(=O)Nc1ccc(NC(=O)c2ccccc2Sc2ccc([N+](=O)[O-])cc2Cl)cc1	15	48	-6	-14	15
N#Cc1c(NC(=O)c2ccccc2)sc2c1CCCCC2	17	3	-4	3	·
Cc1cc(S(=O)(=O)NC(C)c2nnc3ccccn23)ccc1Br (centres undefined)	·	-1	-2	·	·
CC(C)(C)NC(=S)N1CCC(C(=O)c2ccc(Cl)cc2)CC1	·	-14	-3	·	·
CCCN(Cc1cc2ccc(C)cc2[nH]c1=O)C(=O)c1ccccn1	20	96*	1	14	69*	Diaph ctr 10uM=50*;Diaphorase 30uM=50*
Cc1ccc(-c2cc(-c3ccc(Cl)cc3)c(C#N)c(N)n2)o1	6	96*	18	8	1
O=C(Cc1ccccc1)NCC(=O)OCC(=O)c1ccc([N+](=O)[O-])cc1	8	68*	-1	-3	67*	Diaph ctr 10uM=-2;Diaphorase 30uM=-6
C=CCn1c2ccccc2c(=O)c2cc(C#Cc3ccccn3)ccc21	·	80*	-2	·	36
CCC(C)C(=O)Nc1nc(-c2ccc3c(c2)NC(=O)CO3)cs1 (centres undefined)	11	64*	5	8	14
